AI-2 QS mod: modulators of Vibrio harveyi AI-2 quorum sensing system; activity change, % at 7.5 µM; 0.4% of 300,000 active; Vibrio harveyi JMH597 AI-2 luminescence/OD600 ratio, 9 h; active compounds read low; strain lacks LuxN and CqsS sensors; 0 = neutral-control median; in the data active means activity change below about -75%, passing the limit was not always enough;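 further: luminescence divided by OD600 gain over 9 h not by final OD600 alone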
Efflux pump inh: blocks antifungal efflux pumps in multiplex yeast assay | S. cerevisiae Candida pump triplex, Nile Red efflux | AID 485275 | 0.44% of 330,000 active | inhibition, % at 10 µM;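 active means plate passing quality check with inhibition over a set limit, or well fluorescence over plate mean plus 4 SD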;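 further: Nile Red retained in pooled yeast measured as flow cytometry median fluorescence; higher means more Nile Red kept so more efflux inhibition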
T cruzi inh: T. cruzi replication inhibition. T. cruzi beta-gal in NIH3T3, luminescence, 90 h. inhibition, % (concentration not given with the values). 1.4% of 300,000 active. AID 1885;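 active means mean inhibition across valid replicates above about 55%, limit read from the data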;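 further: signal also drops with host cell toxicity which is not excluded here; higher percent means less beta-gal luminescence so fewer parasites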
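System: Mouse NIH/3T3 fibroblasts infected with β-gal-expressing T. cruzi Tulahuen C4 | Quantity: NIH/3T3 cells, 5,000 per well | Reagent: 5000 reporter trypomastigotes per well | Dosing: Compound pinned at 50 nL/well, DMSO | Schedule: 3 h host attachment, then at least 90 h co-culture | Detection: GalScreen luminescence, 60 min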
PolyA inh: blocks polyadenylation in yeast reporter cells. S. cerevisiae SKY197-pL101 polyadenylation reporter, beta-gal luminescence; efflux-impaired pdr1/pdr3 knockout yeast; score 100 = 6 SD above DMSO. activity score, % at 12 µM. 0.02% of 300,000 active. AID 1875;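 active means lowest replicate activity score at least 50, where 100 means six control SD above control mean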;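 further: yeast exposed to compound for 9 h at 30 °C; higher score means more reporter readthrough which indicates perturbed polyadenylation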
HDAC3 inhib: inhibitors of human histone deacetylase 3; O15379; recombinant HDAC3, fluorogenic peptide/trypsin coupled, fluorescence; inhibition, % at 8.3 µM; 0.15% of 320,000 active; in the data active means inhibition above about 26%, passing the limit was not always enough
Target sequence (O15379 whole entry, looked up): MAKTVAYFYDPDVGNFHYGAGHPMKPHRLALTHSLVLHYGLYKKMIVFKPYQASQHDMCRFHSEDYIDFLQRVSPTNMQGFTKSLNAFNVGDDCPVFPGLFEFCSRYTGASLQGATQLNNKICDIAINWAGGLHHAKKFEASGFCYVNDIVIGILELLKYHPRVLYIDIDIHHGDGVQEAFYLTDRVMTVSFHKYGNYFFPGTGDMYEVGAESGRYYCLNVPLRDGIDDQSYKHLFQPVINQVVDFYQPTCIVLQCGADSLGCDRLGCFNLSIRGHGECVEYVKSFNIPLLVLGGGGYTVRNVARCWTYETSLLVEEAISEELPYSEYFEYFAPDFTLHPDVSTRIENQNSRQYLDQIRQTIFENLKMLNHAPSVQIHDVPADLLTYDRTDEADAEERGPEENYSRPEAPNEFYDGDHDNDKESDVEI
Numbers stand for hits; – = inactive; ? = inconclusive; · = not tested or not shown. Hits are enriched below; roughly 2.2% of the tested compounds scored in any of these assays.

SMILES	AI-2 QS mod	Efflux pump inh	T cruzi inh	PolyA inh	HDAC3 inhib
COCCN(C(=O)CSc1nnc(-c2cccc(OC)c2)n1C)c1c(N)n(Cc2ccccc2)c(=O)[nH]c1=O	–	–	–	–	–
CCOC(=O)c1cnc(-n2nc(C)cc2C)nc1NCc1ccc2c(c1)OCO2	–	–	70.2	–	–
CCCCN1CC[C@@H]2C=CC[C@H](C(=O)OC)[C@@H]2C1=O	·	–	·	·	·
Cc1[nH]n2c(=O)c3c(nc2c1-c1ccc(F)cc1)CCCC3	–	–	74	–	–
Cc1cccc(CS(=O)(=O)c2nnc([C@H](Cc3ccccc3)NC(=O)OC(C)(C)C)o2)c1	–	–	–	–	61
Cc1ccc(NC(=O)COC(=O)CC2SC(N3CCCC3)=NC2=O)cc1 (stereo not drawn)	·	–	·	·	–
N#Cc1nc(-c2cccs2)oc1NCCc1ccccc1	–	–	–	–	–
NC(=O)c1cc(N2C(=O)C=CC2=O)ccc1Cl	-82.2	–	–	–	–
Cc1cc(N2CCCCC2)nc(NCc2ccccc2)n1	–	–	55.7	–	–
CN(Cc1ccc2nonc2c1)Cc1nc(CC2CC2)no1	–	–	–	–	–
O=C1c2cccc3cc([N+](=O)[O-])cc(c23)C(=O)N1CCN1CCCC1	–	·	56	–	·
O=C(COC(=O)c1ccc(O)cc1O)Nc1ccc(Cl)cn1	-82.9	–	–	–	–
COc1ccc(C(=O)NCCC2=CCCCC2)cc1OC1CCN(C(C)C)CC1	–	–	–	–	–
COc1ccc2cc(/C(C)=N/NC(=S)Nc3cc(S(=O)(=O)N4CCOCC4)ccc3N3CCOCC3)ccc2c1	–	–	69	–	–
CCOC(=O)c1cnc(-n2nc(C)cc2C)nc1NCCc1ccccc1	–	–	55.2	–	–
CC(=O)Nc1sc2c(c1C(c1ccccc1Cl)N1CCN(CCO)CC1)CCCC2 (stereo not drawn)	–	–	–	–	–
COC(=O)C1=CN(Cc2ccc(F)cc2)C=C(C(=O)OC)C1c1ccc(O)c(OC)c1	–	–	–	–	–
CCOC(=O)C1(CCOc2ccccc2)CCN(Cc2ccc(O)cc2)CC1	–	–	–	–	–
Cc1cc2oc(=O)cc(Cn3ncc(Cl)c(Cl)c3=O)c2cc1Cl	–	–	57	–	–
Cc1ccc2sc(N(CCCN(C)C)C(=O)c3ccc(S(=O)(=O)N(C)C4CCCCC4)cc3)nc2c1C	–	–	59	–	–
O=C(Nc1ccc(NC(=O)c2ccco2)cc1)c1ccco1	–	–	–	–	–
CC1CCCCN1c1ccc(N)cc1C(N)=O (stereo not drawn)	–	–	–	–	–
N/C(=N\OC(=O)CCc1ccccc1)c1ccc(Br)cc1	–	–	–	–	–
COc1ccc(C)cc1NC(=O)c1ccc([N+](=O)[O-])cc1[N+](=O)[O-]	–	–	71.1	–	–
CNS(=O)(=O)c1ccc(N2CCCC2)c([N+](=O)[O-])c1	–	–	–	–	–
SMILES	AI-2 QS mod	Efflux pump inh	T cruzi inh	PolyA inh	HDAC3 inhib
CC(C)(C)NC(=O)C(c1c[nH]c2ccccc12)N(C(=O)Cn1nnc(-c2ccc(Cl)cc2)n1)c1ccccc1F (stereo not drawn)	–	–	55.3	–	–
CC(=O)N(CCCN(C)C)CCC(C)CCC=C(C)C (stereo not drawn)	–	–	65	–	–
O=C(O)c1ccccc1C(=O)Nc1ccc(Oc2ccccc2)cc1	–	–	–	–	–
O=C(CSc1nnc(-c2c[nH]c3ccccc23)o1)N(Cc1ccccc1)c1ccc(F)cc1	–	–	55	–	–
O=C(Nc1cc(C(F)(F)F)ccc1N1CCOCC1)C1CCCO1 (stereo not drawn)	·	–	·	·	–
CCN(CC)C(=O)c1csc(Nc2ccc(C)cc2)n1	–	–	–	·	–
O=C(COc1cccnc1[N+](=O)[O-])N1N=C(c2ccc(Cl)cc2)CC1c1ccco1 (stereo not drawn)	–	–	56	–	–
Cc1ccc(S(=O)(=O)N/N=C/c2ccc(C(=O)O)cc2)cc1	–	–	–	–	–
CC(=O)N1c2ccc(S(=O)(=O)N3CCCC3)cc2CC1C(=O)Nc1cc(C)cc(C)c1 (stereo not drawn)	–	–	–	–	–
O=C(Cn1cnc2cc([N+](=O)[O-])ccc2c1=O)NCCc1ccc(Cl)cc1	–	–	64	–	–
CCOc1cc(C(=O)OC(C(=O)NC(=O)NC)c2ccccc2)ccc1OCC(=O)N1CCOCC1 (stereo not drawn)	·	–	·	·	27
Nc1ccc(C(=O)N/N=C\c2cc(N=Nc3cccc4ccccc34)ccc2O)cc1	–	–	59	–	–
CC(C)c1cc(C(C)C)c(S(=O)(=O)N2c3ccccc3[C@]3(Br)C[C@H]4C(=O)N[C@@H](Cc5ccccc5)C(=O)N4[C@H]23)c(C(C)C)c1	–	·	55	–	·
CCN1CC(CN(C)Cc2nc(-c3ccc(C(F)(F)F)cc3)oc2C)CC1=O (stereo not drawn)	–	–	59	–	–
C/C(=N\NC(=S)Nc1cc(S(=O)(=O)N2CCOCC2)ccc1Cl)c1ccc(N2CCOCC2)cc1	–	–	–	–	·
O=C(NCc1cn(-c2ccccc2)nc1-c1ccc(F)cc1)c1cccc([N+](=O)[O-])c1	–	–	61	–	–
CCOC(=O)c1nn(-c2ccc(F)cc2)c(=O)c(C#N)c1C	–	–	–	–	–
Cc1cc[n+](C2=C([O-])c3ccccc3C(=O)/C2=N\S(=O)(=O)c2cccs2)cc1C	–	–	57	–	–
CCCc1ccc(Oc2cn[nH]c2-c2ccc(O)cc2O)cc1	?	–	–	·	–
CN(C)c1ccc(CNCCC2CCOC(C)(C)C2)cc1 (stereo not drawn)	–	–	58.0	–	–
CC(C)c1cc(C(C)C)c(S(=O)(=O)N2c3ccccc3[C@@]3(Br)C[C@H]4C(=O)N[C@@H](Cc5ccccc5)C(=O)N4[C@@H]23)c(C(C)C)c1	–	–	55	–	–
COc1cc(NC(=O)c2ccc([N+](=O)[O-])cc2)ccc1NC(=O)C(C)C	–	–	–	–	–
COc1ccc(S(=O)(=O)c2nnn(-c3cccc(OC)c3)c2N)cc1	–	–	–	–	–
C[C@@]12CC(=O)NC1N(C(=O)c1cccc(C(F)(F)F)c1)C(c1ccccc1OC(=O)c1cccc(C(F)(F)F)c1)C2 (stereo partly drawn)	–	–	–	–	42
CCOC(=O)C1CCCN(S(=O)(=O)c2ccc(S(=O)(=O)N3CCCC3)cc2)C1 (stereo not drawn)	–	–	–	–	–
CCOc1ccccc1C(=O)OC(C)C(=O)Nc1ccc(S(=O)(=O)N2CCCC2)cc1 (stereo not drawn)	·	–	·	·	–
COC(=O)N/N=C\c1ccc(OC/C=C/c2ccccc2)cc1	–	–	–	–	–
O=C(N/N=C\c1c(O)ccc2ccccc12)c1ccc(S(=O)(=O)N2CCCCC2)cc1	–	–	58	–	–
CN1CCC(OC(=O)c2ccccc2Cl)CC1	–	–	58	–	–
CC(=O)Nc1ccc(NC2=C/C(=N/S(=O)(=O)c3cccs3)c3ccccc3C2=O)cc1	–	–	56	–	–

Compound activity as filed in PubChem BioAssay.
